# Laboratory results: paper PMC10793424 (bioRxiv, 2024)
# pIC50: −log10 of the molar value. Read-outs that look alike come from different tables or passages of the source.
# Experiments:
# [1] = system: PTH secretion from parathyroid glands; assay: Ex vivo parathyroid gland culture: PTH secretion and Ca2+ set-point; type: cell-based, mouse
# Method in brief: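 Glands from 4-week-old wild-type C57/B6 mice, incubated sequentially with rising test compound (0.01 nM–50 µM) at 0.75 mM [Ca2+]e for dose-response. For set-point, 50 or 500 nM compound under rising [Ca2+]e. PTH secretion rate per gland per hour was normalized between vehicle basal rate (0.5 mM) and rate at 3.0 mM. Set-point is the [Ca2+]e suppressing 50% of Ca-suppressible secretion. n = 8 gland groups, mean ± SEM.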
# [2] = for duration of significantly lowered serum calcium / lowest level of serum calcium: 3 mg/kg subcutaneous; for lowest level of serum calcium: from 2.2 mM
# [3] = system: serum PTH; assay: Serum PTH after subcutaneous injection; type: in vivo, C57/B6 mice; details: WT B6 mice
# Method in brief: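 Wild-type B6 mice given subcutaneous injections. Serum PTH was followed over 8 h after 1 mg/kg or 10 mg/kg. Dose comparison used serum PTH sampled 30 min after injection at several doses. n = 10 mice per dose, n = 5 at 10 mg/kg. Reference compound doses were corrected for molecular weight to match molar amounts. Unpaired Student's t-test.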
# [4] = plasma, 3 mg/kg subcutaneous, CD-1 mice
# [5] = in vivo; details: male, CD-1, mouse, sc, 3 mg/kg
# [6] = 1 mg/kg (3.1 µmol/kg, equimolar) subcutaneous
SMILES,"calcium set point for PTH secretion ([1]; PAM at 50 nM, vehicle 1.47 mM) [mM]","calcium set point for PTH secretion ([1]; PAM at 500 nM, vehicle 1.5 mM)",duration of significantly lowered serum calcium [2],lowest level of serum calcium [2] [mM],"suppression of PTH secretion (serum PTH) [3, 6]",suppression of PTH secretion (serum PTH) ([3]; 10 mg/kg (31 µmole/kg) subcutaneous),Cmax [4] [nM],time of Cmax [4] [min],Cmax [5] [ng/mL],"pIC50 ([1]; Mus musculus, read-out: IC50 in suppressing PTH secretion)",hypocalcemic action ([2]; 3.1 µmol/kg (~1 mg/kg) subcutaneous)
C[C@@H](NCCCc1cccc(C(F)(F)F)c1)c1cccc2ccccc12 [cinacalcet],1.23,~ 0.94 mM,more than 8 hrs,1.7,less effective,fully suppress,150,15,58.9,,
C[C@@H](N[C@H]1CCN(c2ccc(CC(=O)O)cc2)C1)c1cccc2ccccc12 [evocalcet],1,0.76 mM,more than 8 hrs,1.6,fully suppress,,,60,,6.00,particularly robust
